Measurements from ChEMBL document CHEMBL1148747, “Structure-activity relationship studies of spinorphin as a potent and selective human P2X(3) receptor antagonist” (J Med Chem, 2007).
Active and inactive are the calls of the source. The rule behind the calls is not given here. Residues, ends and D or L forms follow the SMILES beside them.

Columns and labels:
[1] = target: T1, P2X purinoceptor 3 (Homo sapiens) (UniProt P56373); assay: Antagonist activity at human recombinant P2X3 receptor expressed in Xenopus oocytes assessed as inhibition of ATP-induced ion current at 10 uM by two electrode voltage clamping technique; format: functional, cell-based; details: Oocyte
T1 sequence (whole entry): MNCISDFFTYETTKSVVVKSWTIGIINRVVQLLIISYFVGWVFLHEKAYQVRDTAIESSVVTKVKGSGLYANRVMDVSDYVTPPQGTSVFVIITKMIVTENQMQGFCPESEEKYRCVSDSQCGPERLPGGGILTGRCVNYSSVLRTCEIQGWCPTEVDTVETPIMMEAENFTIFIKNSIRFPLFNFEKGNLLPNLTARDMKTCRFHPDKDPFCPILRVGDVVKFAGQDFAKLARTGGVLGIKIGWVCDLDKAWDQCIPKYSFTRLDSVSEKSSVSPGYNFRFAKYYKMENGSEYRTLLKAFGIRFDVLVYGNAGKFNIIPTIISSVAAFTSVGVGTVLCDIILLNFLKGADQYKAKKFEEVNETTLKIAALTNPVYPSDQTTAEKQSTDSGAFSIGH
How it was run: (§1)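 Defolliculated Xenopus oocytes injected with receptor cRNA (40 nL, 1 µg/mL). Incubated 24 h at 18 °C in Barth's solution, then kept at 4 °C for up to 12 days. Two-electrode voltage clamp at Vh -90 mV in Ringer's solution (Ba2+, pH 7.5, 18 °C). Peptide applied 20 min before 2 µM ATP; current inhibition measured against ATP-alone control; n = 4.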

[2] = target: T1, P2X purinoceptor 3 (Homo sapiens); assay: Antagonist activity at human recombinant P2X3 receptor expressed in Xenopus oocytes assessed as inhibition of ATP-induced ion current at 100 nM by two electrode voltage clamping technique; details: Oocyte
[3] = target: T2, P2X purinoceptor 3 (Homo sapiens, UniProt P56373); assay: Antagonist activity at human recombinant P2X3 receptor expressed in Xenopus oocytes assessed as inhibition of ATP-induced ion current in presence of 20 nM LVVYPWA peptide by two electrode voltage clamping technique; format: functional, cell-based, Oocyte
T2 sequence (P56373 whole entry): T1 sequence (whole entry)

[4] = target: T3, P2X purinoceptor 7 (Homo sapiens) (UniProt Q99572); assay: Antagonist activity at human recombinant P2X7 receptor expressed in HEK293 cells assessed as BzATP-induced ethidium accumulation at 10 uM; format: functional, cell-based
T3 sequence (whole entry): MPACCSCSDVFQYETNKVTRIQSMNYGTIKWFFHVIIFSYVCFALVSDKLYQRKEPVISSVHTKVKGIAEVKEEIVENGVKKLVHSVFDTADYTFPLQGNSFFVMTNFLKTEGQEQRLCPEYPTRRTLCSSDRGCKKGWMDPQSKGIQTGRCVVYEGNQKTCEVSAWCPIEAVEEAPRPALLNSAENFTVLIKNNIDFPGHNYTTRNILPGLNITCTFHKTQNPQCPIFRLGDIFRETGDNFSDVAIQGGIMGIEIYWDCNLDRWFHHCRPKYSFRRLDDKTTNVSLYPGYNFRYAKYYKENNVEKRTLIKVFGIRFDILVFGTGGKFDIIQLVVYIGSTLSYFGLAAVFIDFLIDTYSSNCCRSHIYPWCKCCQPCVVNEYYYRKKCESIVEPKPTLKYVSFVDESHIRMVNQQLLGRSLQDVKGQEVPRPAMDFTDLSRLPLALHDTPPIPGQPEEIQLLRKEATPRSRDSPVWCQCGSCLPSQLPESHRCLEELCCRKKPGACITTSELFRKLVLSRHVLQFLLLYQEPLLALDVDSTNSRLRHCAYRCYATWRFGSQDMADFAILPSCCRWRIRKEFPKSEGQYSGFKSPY
How it was run: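 HEK293 cells expressing human P2X7, grown in DMEM with 10% FBS. Cells resuspended in HEPES/KCl/glucose/EDTA buffer (pH 7.4) with 100 µM ethidium bromide, 2 × 10^5 cells/well. 6 µM BzATP given together with 10 µM compound, no preincubation. After 120 min at 37 °C, ethidium fluorescence read (ex 530/em 590 nm). Mean ± SEM, n = 3.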

[5] = target: T2, P2X purinoceptor 3; assay: Antagonist activity at human P2X3 receptor expressed in Xenopus oocytes assessed as inhibition of ATP-induced ion current by two electrode voltage clamping technique; format: functional, cell-based, Oocyte; how it was run: as §1
[6] = target: T4, P2X purinoceptor 1 (Mus musculus) (UniProt P51576); assay: Antagonist activity at mouse recombinant P2X1 receptor expressed in Xenopus oocytes assessed as inhibition of ATP-induced ion current at 10 uM by two electrode voltage clamping technique; format: functional, cell-based; details: Oocyte; how it was run: as §1
T4 sequence (whole entry): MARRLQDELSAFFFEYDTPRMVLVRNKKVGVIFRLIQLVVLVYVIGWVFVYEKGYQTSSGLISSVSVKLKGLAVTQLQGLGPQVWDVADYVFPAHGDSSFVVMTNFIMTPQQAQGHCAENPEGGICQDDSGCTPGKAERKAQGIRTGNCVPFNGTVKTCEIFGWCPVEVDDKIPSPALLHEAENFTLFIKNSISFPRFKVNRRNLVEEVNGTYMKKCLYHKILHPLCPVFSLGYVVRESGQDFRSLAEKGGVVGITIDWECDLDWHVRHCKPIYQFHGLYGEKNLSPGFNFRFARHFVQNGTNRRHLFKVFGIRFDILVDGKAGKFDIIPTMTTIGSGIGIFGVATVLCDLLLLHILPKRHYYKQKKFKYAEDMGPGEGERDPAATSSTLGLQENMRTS

[7] = target: T4, P2X purinoceptor 1 (Mus musculus); assay: Antagonist activity at mouse recombinant P2X1 receptor expressed in Xenopus oocytes assessed as inhibition of ATP-induced ion current at 100 nM by two electrode voltage clamping technique; details: Oocyte

Row | Compound | inhibition [2] [%] | inhibition [6] [%] | Activity [4] | other results
1 | CC(C)[C@H](N)C(=O)N[C@@H](Cc1ccc(O)cc1)C(=O)N1CCC[C@H]1C(=O)O (H-Val-Tyr-Pro-OH) | – | – | – | inhibition [1]: 16.2%
2 | H-LVVYPWT-OH [SPINORPHIN] | 67.2 | 7.4 | – | IC50 [3]: 0.0481 nM; inhibition [4]: 8.3%; IC50 [5]: 0.0083 nM
3 | H-LVAYPWT-OH | 53.4 | – | inactive | Activity [6]: inactive
4 | H-LVVYPAT-OH | 17 | 4.2 | – | inhibition [4]: 16.7%
5 | H-AVVYPWT-OH | 82.5 | – | inactive | IC50 [5]: 14.3 nM; Activity [6]: inactive
6 | Cc1nc(/N=N/c2cc(S(=O)(=O)O)ccc2S(=O)(=O)O)c(COP(=O)(O)O)c(C=O)c1O [ISOPPADS] | 48.3 | – | – | inhibition [7]: 64.2%; IC50 [5]: 108 nM
7 | C[C@@H](O)[C@H](NC(=O)[C@H](Cc1c[nH]c2ccccc12)NC(=O)[C@@H]1CCCN1)C(=O)O (H-Pro-Trp-Thr-OH) | – | – | – | inhibition [1]: 32.7%
8 | H-LVVYAWT-OH | 12.9 | – | inactive | Activity [6]: inactive
9 | H-LVVAPWT-OH | 52.3 | – | inactive | Activity [6]: inactive
10 | CC(C)[C@H](N)C(=O)N[C@@H](Cc1ccc(O)cc1)C(=O)N1CCC[C@H]1C(=O)N[C@@H](Cc1c[nH]c2ccccc12)C(=O)O (H-VYPW-OH) | – | – | – | Activity [1]: inactive
11 | CC(C)[C@@H]1NC(=O)[C@H](C)NC(=O)[C@H]([C@@H](C)O)NC(=O)[C@H](Cc2c[nH]c3ccccc23)NC(=O)[C@@H]2CCCN2C(=O)[C@H](Cc2ccc(O)cc2)NC(=O)[C@H](C(C)C)NC1=O (HELM PEPTIDE1{A.V.V.Y.P.W.T}$PEPTIDE1,PEPTIDE1,1:R1-7:R2$$$V2.0) | 11.4 | 6.4 | inactive | –
12 | CC(C)C[C@@H](NC(=O)[C@H](NC(=O)[C@H](NC(=O)[C@@H](Cc1ccc(O)cc1)NC(=O)[C@H]1CCCN1C(=O)[C@@H](Cc1c[nH]c2ccccc12)NC(=O)[C@H](N)[C@@H](C)O)C(C)C)C(C)C)C(=O)O | – | 15.5 | inactive | –
13 | H-VYPWT-OH | – | – | – | Activity [1]: inactive
14 | CC(C)C[C@@H]1NC(=O)[C@H]([C@@H](C)O)NC(=O)[C@H](Cc2c[nH]c3ccccc23)NC(=O)[C@@H]2CCCN2C(=O)[C@H](Cc2ccc(O)cc2)NC(=O)[C@H](C(C)C)NC(=O)[C@H](C(C)C)NC1=O (HELM PEPTIDE1{L.V.V.Y.P.W.T}$PEPTIDE1,PEPTIDE1,1:R1-7:R2$$$V2.0) | 36.3 | 11.5 | – | inhibition [4]: 8.8%; IC50 [5]: 82.4 nM
15 | C[C@@H](O)[C@H](NC(=O)[C@H](Cc1c[nH]c2ccccc12)NC(=O)[C@@H]1CCCN1C(=O)[C@@H](N)Cc1ccc(O)cc1)C(=O)O (H-YPWT-OH) | – | – | – | inhibition [1]: 13.3%
16 | H-VVYPWT-OH | – | – | – | inhibition [1]: 29.3%
17 | H-LAVYPWT-OH | 48.4 | 8.1 | – | inhibition [4]: 7.6%; IC50 [5]: 32.4 nM
18 | N[C@@H](Cc1ccc(O)cc1)C(=O)N1CCC[C@H]1C(=O)N[C@@H](Cc1c[nH]c2ccccc12)C(=O)O (H-Tyr-Pro-Trp-OH) | – | – | – | inhibition [1]: 15.6%
